# Measurements published in ChEMBL document CHEMBL3627646, “Synthesis and biological activity of amino acid derivatives of avarone and its model compound” (Bioorg Med Chem, 2015).
# Activity calls are given as the source filed them. No cut-off for these calls is given here.
# What was measured:
# HeLa [1] = assay: Cytotoxicity against human HeLa cells assessed as cell survival after 72 hrs by MTT assay; assay type: functional, cell-based
# Method in brief: (§1)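 Cells seeded (HeLa 2000, MDA-MB-453 3000, others 5000 per well), treated 24 h later (K562 after 2 h). Five double-diluted final concentrations, 200–12.5 μM, from 10 mM DMSO stocks, in RPMI-1640 with 10% FBS, pH 7.2, 72 h. MTT 4 h at 37 °C, SDS added, A570 read next day. Survival relative to medium control; IC50 from survival curves; triplicate; cisplatin positive control.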
# A549 = assay: Cytotoxicity against human A549 cells assessed as cell survival after 72 hrs by MTT assay; assay type: functional, cell-based; settings: A549, 72 h; method in brief: as §1
# [2] = Cytotoxicity against human Fem-X cells assessed as cell survival after 72 hrs by MTT assay; assay type: functional, cell-based; method in brief: as §1
# K562 = assay: Cytotoxicity against human K562 cells assessed as cell survival after 72 hrs by MTT assay; assay type: functional, cell-based; settings: K562, 72 h; method in brief: as §1
# MDA-MB-453 = assay: Cytotoxicity against human MDA-MB-453 cells assessed as cell survival after 72 hrs by MTT assay; assay type: functional, cell-based; settings: MDA-MB-453, 72 h; method in brief: as §1
# MRC5 [3] = assay: Cytotoxicity against human MRC5 cells assessed as cell survival after 72 hrs by MTT assay; assay type: cell-based; settings: MRC5, 72 h; method in brief: as §1
# HeLa [4] = assay: Cell cycle arrest in human HeLa cells assessed as accumulation at G2/M phase at IC50 after 24 hrs using propidium iodide staining by cytofluorometric analysis; assay type: functional, cell-based
# Method in brief: (§2)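 Trypsinized, fixed in ice-cold 70% ethanol then held at −20 °C at least one week. Treated with RNase 100 µg/mL at 37 °C 30 min, stained with PI 40 µg/mL at least 30 min. Flow cytometry on ≥10,000 cells.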
# HeLa [5] = assay: Cell cycle arrest in human HeLa cells assessed as accumulation at G2/M phase at 2 time IC50 after 24 hrs using propidium iodide staining by cytofluorometric analysis; assay type: functional, cell-based; method in brief: as §2
# Staphylococcus aureus = assay: Antibacterial activity against Staphylococcus aureus ATCC 6538 after 24 hrs by microbroth double dilution method; assay type: functional; settings: ATCC 6538, 24 h
# Method in brief: (§3)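 Microbroth double dilution in Mueller Hinton broth; compound stock 10 mg/mL in DMSO serially halved across rows. Wells inoculated with 10 μL culture at 10^6 cells/mL, incubated 37 °C for 24 h. Amikacin row as positive control, DMSO row as negative control. MIC taken as lowest concentration inhibiting bacterial growth.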
# Kocuria rhizophila = assay: Antibacterial activity against Kocuria rhizophila ATCC 9341 after 24 hrs by microbroth double dilution method; assay type: functional; settings: ATCC 9341, 24 h; method in brief: as §3
# Bacillus subtilis = assay: Antibacterial activity against Bacillus subtilis ATCC 6633 after 24 hrs by microbroth double dilution method; assay type: functional; settings: ATCC 6633, 24 h; method in brief: as §3
# Micrococcus luteus = assay: Antibacterial activity against Micrococcus luteus ATCC 4698 after 24 hrs by microbroth double dilution method; assay type: functional; settings: ATCC 4698, 24 h; method in brief: as §3
# Micrococcus flavus = assay: Antibacterial activity against Micrococcus flavus ATCC 10240 after 24 hrs by microbroth double dilution method; assay type: functional; settings: ATCC 10240, 24 h; method in brief: as §3
# Clostridium sporogenes = assay: Antibacterial activity against Clostridium sporogenes ATCC 19404 after 24 hrs by microbroth double dilution method; assay type: functional; settings: ATCC 19404, 24 h; method in brief: as §3
# Escherichia coli = assay: Antibacterial activity against Escherichia coli ATCC 25922 after 24 hrs by microbroth double dilution method; assay type: functional; settings: ATCC 25922, 24 h; method in brief: as §3
# Proteus hauseri = assay: Antibacterial activity against Proteus hauseri ATCC 13315 after 24 hrs by microbroth double dilution method; assay type: functional; settings: ATCC 13315, 24 h; method in brief: as §3
# Salmonella enterica = assay: Antibacterial activity against Salmonella enterica ATCC 13076 after 24 hrs by microbroth double dilution method; assay type: functional; settings: ATCC 13076, 24 h; method in brief: as §3
# Pseudomonas aeruginosa = assay: Antibacterial activity against Pseudomonas aeruginosa ATCC 9027 after 24 hrs by microbroth double dilution method; assay type: functional; settings: ATCC 9027, 24 h; method in brief: as §3
# Candida albicans = assay: Antifungal activity against Candida albicans ATCC 10231 after 24 hrs by microbroth double dilution method; assay type: functional; settings: ATCC 10231, 24 h
# Saccharomyces cerevisiae = assay: Antifungal activity against Saccharomyces cerevisiae ATCC 9763 after 24 hrs by microbroth double dilution method; assay type: functional; settings: ATCC 9763, 24 h
# Aspergillus brasiliensis = assay: Antifungal activity against Aspergillus brasiliensis ATCC 16404 after 24 hrs by microbroth double dilution method; assay type: functional; settings: ATCC 16404, 24 h
# Artemia salina = assay: Cytotoxicity in Brine shrimp assessed as nauplii mortality after 24 hrs; assay type: organism-based; settings: in vivo
# Method in brief: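 Artemia salina eggs hatched in aerated tap water with dried yeast at 18–20 °C under illumination for 48 h, and freshly hatched nauplii were used. Compounds in DMSO (0.01–1 mg) were added to 950 µL artificial seawater containing 10–20 nauplii, with 5% final DMSO. After 24 h under illumination at room temperature, dead and surviving nauplii were counted and statistically analysed.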
# HeLa [6] = assay: Cell cycle arrest in human HeLa cells assessed as accumulation at sub-G1 phase at IC50 after 24 hrs using propidium iodide staining by cytofluorometric analysis; assay type: functional, cell-based; method in brief: as §2
# HeLa [7] = assay: Cell cycle arrest in human HeLa cells assessed as reduction in G1 phase at IC50 after 24 hrs using propidium iodide staining by cytofluorometric analysis; assay type: functional, cell-based; method in brief: as §2
# HeLa [8] = assay: Cell cycle arrest in human HeLa cells assessed as accumulation at sub-G1 phase at 2 time IC50 after 24 hrs using propidium iodide staining by cytofluorometric analysis; assay type: functional, cell-based; method in brief: as §2
# HeLa [9] = assay: Cell cycle arrest in human HeLa cells assessed as reduction in G1 phase at 2 time IC50 after 24 hrs using propidium iodide staining by cytofluorometric analysis; assay type: functional, cell-based; method in brief: as §2
# HeLa [10] = assay: Cell cycle arrest in human HeLa cells assessed as accumulation at sub-G1 phase after 24 hrs using propidium iodide staining by cytofluorometric analysis; assay type: functional, cell-based; method in brief: as §2
# HeLa [11] = assay: Cell cycle arrest in human HeLa cells assessed as accumulation at G2/M phase after 24 hrs using propidium iodide staining by cytofluorometric analysis; assay type: functional, cell-based; method in brief: as §2
# HeLa [12] = assay: Induction of apoptosis in human HeLa cells assessed as accumulation at sub-G1 phase after 24 hrs in presence of caspase-3 inhibitor Z-DEVD-FMK using propidium iodide staining by flow cytometric analysis; assay type: functional, cell-based
# HeLa [13] = assay: Induction of apoptosis in human HeLa cells assessed as accumulation at sub-G1 phase after 24 hrs in presence of caspase-8 inhibitor Z-IETD-FMK using propidium iodide staining by flow cytometric analysis; assay type: functional, cell-based
# HeLa [14] = assay: Induction of apoptosis in human HeLa cells assessed as accumulation at sub-G1 phase after 24 hrs in presence of caspase-9 inhibitor Z-LEHD-FMK using propidium iodide staining by flow cytometric analysis; assay type: functional, cell-based
# HeLa [15] = assay: Induction of apoptosis in human HeLa cells assessed as accumulation at sub-G1 phase after 24 hrs using propidium iodide staining by flow cytometric analysis; assay type: functional, cell-based
# MRC5 [16] = assay: Cytotoxicity against human MRC5 cells; assay type: cell-based
SMILES,IC50 (HeLa [1]),IC50 (A549),IC50 [2],IC50 (K562),IC50 (MDA-MB-453),IC50 (MRC5 [3]),MIC (Staphylococcus aureus),MIC (Kocuria rhizophila),MIC (Bacillus subtilis),MIC (Micrococcus luteus),MIC (Micrococcus flavus),MIC (Clostridium sporogenes),MIC (Escherichia coli),MIC (Proteus hauseri),MIC (Salmonella enterica),MIC (Pseudomonas aeruginosa),MIC (Candida albicans),MIC (Saccharomyces cerevisiae),MIC (Aspergillus brasiliensis),LC50 (Artemia salina),also measured
CSCC[C@H](NC1=CC(=O)C=C(C[C@]2(C)[C@@H](C)CC[C@]3(C)C(C)=CCC[C@@H]23)C1=O)C(=O)O,13.9 µM,47.3 µM,19.4 µM,13.6 µM,25.6 µM,> 200 µM,42.4 µM,1360 µM,170 µM,42.4 µM,170 µM,170 µM,42.4 µM,341 µM,170 µM,170 µM,< 2.67 µM,87.8 µM,341 µM,147.7 ppm,Activity (HeLa [4]): Active; Activity (HeLa [5]): Active
CC1=CCC[C@H]2[C@](C)(CC3=CC(=O)C=C(N[C@@H](C(=O)O)C(C)C)C3=O)[C@@H](C)CC[C@]12C,10.9 µM,23.8 µM,11.4 µM,7.78 µM,8.01 µM,85.4 µM,22.9 µM,1460 µM,91.3 µM,22.9 µM,91.3 µM,91.3 µM,22.9 µM,183 µM,183 µM,91.3 µM,< 2.88 µM,368 µM,164 µM,50.5 ppm,Activity (HeLa [6]): Active; Activity (HeLa [7]): Active; Activity (HeLa [8]): Active; Activity (HeLa [9]): Active; Activity (HeLa [4]): Active; Activity (HeLa [5]): Active; Activity (HeLa [10]): Dose-dependent effect; Activity (HeLa [11]): Dose-dependent effect
CC1=CCC[C@H]2[C@](C)(CC3=CC(=O)C=C(N[C@@H](CC(C)C)C(=O)O)C3=O)[C@@H](C)CC[C@]12C,7.72 µM,19.7 µM,10.9 µM,11.2 µM,10.9 µM,73.4 µM,5.55 µM,709 µM,88.3 µM,11.1 µM,88.3 µM,44.2 µM,5.55 µM,44.2 µM,88.3 µM,88.3 µM,< 5.54 µM,176 µM,1410 µM,117 ppm,Activity (HeLa [6]): Active; Activity (HeLa [7]): Active; Activity (HeLa [8]): Active; Activity (HeLa [9]): Active; Activity (HeLa [12]): inactive; Activity (HeLa [13]): inactive; Activity (HeLa [14]): inactive; Activity (HeLa [15]): Active
CC1=CCC[C@H]2[C@](C)(CC3=CC(=O)C(N[C@@H](CC(C)C)C(=O)O)=CC3=O)[C@@H](C)CC[C@]12C,–,–,–,–,–,–,–,–,–,–,–,–,–,–,–,–,–,–,–,–,IC50 (MRC5 [16]): > 100 µM
